Calls of active or inactive are those of the source. The rule behind the calls is not given here. Non-standard residues stand in square brackets, D forms with d. Residues, ends and D or L forms follow the SMILES beside them. *: point of attachment. Pro(trans-4-F) = O=C(O)[C@@H]1C[C@@H](F)CN1; Pro(4R-NH2) = N[C@H]1CN[C@H](C(=O)O)C1; 3Pal = N[C@@H](Cc1cccnc1)C(=O)O; β3hF = N[C@H](CC(=O)O)Cc1ccccc1; PhAc = O=C(Cc1ccccc1)*; azaGly = NNC(=O)O

For data set [1], the system named is Mus musculus. The data set is described as follows: Suppression of LPS-induced premature delivery in Timed-pregnant CD-1 mouse assessed as inhibition of LPS-induced myometrial contraction by measuring time of delay in labor at 20 mg administered subcutaneously followed by 0.1 mg, ip bolus injection on day 16 prior to LPS challenge (reference value: 12 hrs). In kind it is functional. Summed up: (§1)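 Pregnant mice given LPS (E. coli endotoxin) intraperitoneally on gestational day 16. Test agent 20 mg/kg/day, started on day 16, before LPS; controls received saline. Delivery scored as percentage of animals delivered at 12, 15–24, 24–48 and 72 h after LPS. Average delivery time after LPS also recorded. 5–6 animals per treated group; n=10 for saline controls.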

The subject of data set [2] is Mus musculus. Description: Suppression of LPS-induced premature delivery in Timed-pregnant CD-1 mouse assessed as inhibition of LPS-induced myometrial contraction at 20 mg administered subcutaneously followed by 0.1 mg, ip bolus injection on day 16 prior to LPS challenge and measured up to day 19. In kind it is functional, organism-based. Summed up: as §1
In data set [3] the test system is Mus musculus. Description: Suppression of LPS-induced premature delivery in Timed-pregnant CD-1 mouse assessed as inhibition of LPS-induced myometrial contraction by measuring percentage of animals delivering at 20 mg administered subcutaneously followed by 0.1 mg, ip bolus injection on day 16 prior to LPS challenge and measured on day 17. The class given is functional. Further details: scale not given: the % may be the effect or the level left. Summed up:
as §1

The target in data set [4] is Prostaglandin F2-alpha receptor (Mus musculus) (UniProt P43117). The data set is described as follows: Allosteric modulator activity at prostaglandin F2alpha receptor in CD-1 mouse myometrial strips assessed as inhibition of PGF2alpha- induced contraction at 1 uM pre-incubated for 20 mins followed by PGF2alpha challenge. Summed up:
(§2)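 Myometrial strips; baseline taken as mean tension of spontaneous contractions at start. Pretreated 20 min with modulator, then PGF2α challenge. Tension rise computed as […], X = PGF2α-induced change in mean tension (g), Y = initial reference response (g). % inhibition = (A-B)/A, A without and B with pretreatment. 5 experiments per group; means ± SEM.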

Data set [5] shares this target. The data set is described as follows: Allosteric modulator activity at prostaglandin F2alpha receptor in CD-1 mouse myometrial strips assessed as inhibition of PGF2alpha- induced contraction at 10 uM pre-incubated for 20 mins followed by PGF2alpha challenge. Summed up:
as §2

Data set [6] can be described thus: Solubility of the compound. In kind it is physicochemical.
The species named for data set [7] is Mus musculus. The data set is described as follows: Inhibition of spontaneous myometrial contraction in CD-1 mouse assessed as decrease in mean tension at 10 uM. In kind it is functional, tissue-based. The conditions noted are these: Myometrium.
Data set [8] deals with Mus musculus. The data set is described as follows: Suppression of PGF2alpha-induced premature delivery in Timed-pregnant CD-1 mouse assessed as inhibition of PGFalpha-induced myometrial contraction by measuring time of delay in labor at 10 mg administered subcutaneously followed by 0.1 mg, ip bolus injection on day 16 prior to PGF2alpha challenge (reference value: 2 hrs). The class given is functional.

Sequence of Prostaglandin F2-alpha receptor (Mus musculus) (P43117 whole entry): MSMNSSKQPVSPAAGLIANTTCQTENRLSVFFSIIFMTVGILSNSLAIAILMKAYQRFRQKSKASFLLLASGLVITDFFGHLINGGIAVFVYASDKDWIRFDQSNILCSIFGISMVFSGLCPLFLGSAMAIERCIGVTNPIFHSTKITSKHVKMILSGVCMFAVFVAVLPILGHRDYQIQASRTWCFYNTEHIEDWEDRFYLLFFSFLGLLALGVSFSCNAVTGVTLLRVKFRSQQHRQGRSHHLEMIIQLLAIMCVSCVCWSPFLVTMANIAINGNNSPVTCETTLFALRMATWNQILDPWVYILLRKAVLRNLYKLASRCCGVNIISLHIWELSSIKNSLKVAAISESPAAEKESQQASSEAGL

Consider `O=C(O)C[C@H](Cc1ccccc1)NC(=O)[C@H](Cc1cccnc1)NC(=O)[C@@H]1CCCN1C(=O)NNC(=O)Cc1ccccc1` (PhAc-[azaGly]P[3Pal][β3hF]-OH), for which, in the data set on Mus musculus [1], the Time worked out at 24 h. Moreover, the inhibition entry in the data set with Mus musculus [2] is “Active”. Moreover, the Activity in the data set on Mus musculus [3] was under 20%.

For the molecule `O=C(O)C[C@H](Cc1ccccc1)NC(=O)[C@H](Cc1cccnc1)NC(=O)[C@@H]1CCCN1C(=O)N(Cc1c(F)c(F)c(F)c(F)c1F)NC(=O)Cc1ccccc1`, the inhibition entry in data set [4] and in data set [5] was “inactive” each time. The solubility entry in data set [6] is “Insoluble”.

Take `O=C(O)C[C@H](Cc1ccccc1)NC(=O)[C@H](Cc1cccnc1)NC(=O)[C@@H]1C[C@@H](O)[C@H]2CC[C@H](NC(=O)Cc3ccccc3)C(=O)N21`: the inhibition entry in data set [4] and in data set [5] was “inactive” throughout.

`C#CCN(NC(=O)Cc1ccccc1)C(=O)N1C[C@@H](O)C[C@H]1C(=O)N[C@@H](Cc1cccnc1)C(=O)N[C@H](CC(=O)O)Cc1ccccc1`: the inhibition entry in data set [4] and in data set [5] was “inactive” in each case.

`N#Cc1ccc(C2=C3CC[C@@H](C(=O)N[C@@H](Cc4cccnc4)C(=O)N[C@H](CC(=O)O)Cc4ccccc4)N3C(=O)[C@@H](NC(=O)Cc3ccccc3)C2)cc1`: the inhibition result in data set [4] and in data set [5] was “inactive” in each case.

In the case of `O=C(O)C[C@H](Cc1ccccc1)NC(=O)[C@H](Cc1cccnc1)NC(=O)[C@@H]1CCCN1C(=O)N(Cc1c[nH]nn1)NC(=O)Cc1ccccc1`, the inhibition entry in data set [4] and in data set [5] was “inactive” throughout.

Consider `O=C(O)C[C@H](Cc1ccccc1)NC(=O)[C@H](Cc1cccnc1)NC(=O)[C@@H]1CCC2=C(c3ccc(OC(F)(F)F)cc3)C[C@H](NC(=O)Cc3ccccc3)C(=O)N21`, for which the inhibition entry in data set [4] and in data set [5] was “inactive” each time. Further, the inhibition entry in the data set filed under Mus musculus [7] was “Active”.

For `Cc1ccc(-n2cc(CN(NC(=O)Cc3ccccc3)C(=O)N3CCC[C@H]3C(=O)N[C@@H](Cc3cccnc3)C(=O)N[C@H](CC(=O)O)Cc3ccccc3)nn2)cc1`, the inhibition result in data set [4] and in data set [5] was “inactive” in each case.

As for `COc1ccc(C2=C3CC[C@@H](C(=O)N[C@@H](Cc4cccnc4)C(=O)N[C@H](CC(=O)O)Cc4ccccc4)N3C(=O)[C@@H](NC(=O)Cc3ccccc3)C2)cc1`, the inhibition result in data set [4] and in data set [5] was “inactive” in each case.

For the molecule `[N-]=[N+]=Nc1ccc(CC(=O)N[C@H]2CC[C@H]3CC[C@@H](C(=O)N[C@@H](Cc4cccnc4)C(=O)N[C@H](CC(=O)O)Cc4ccccc4)N3C2=O)cc1`, the inhibition result in data set [4] and in data set [5] was “inactive” each time.

Take `Nc1ccc(CC(=O)N[C@H]2CC[C@H]3CC[C@@H](C(=O)N[C@@H](Cc4cccnc4)C(=O)N[C@H](CC(=O)O)Cc4ccccc4)N3C2=O)cc1`: the inhibition entry in data set [4] and in data set [5] was “inactive” in each case.

For the molecule `O=C(O)C[C@H](Cc1ccccc1)NC(=O)[C@H](Cc1cccnc1)NC(=O)[C@@H]1CCCN1C(=O)N(Cc1ccccc1)NC(=O)Cc1ccccc1`, the Time with Mus musculus [1] was 24 h. The inhibition result (in data set [5]; in the data set with Mus musculus [2]) was “Active” each time. Further, in the data set on Mus musculus [3], the Activity was under 20%.

`O=C(O)C[C@H](Cc1ccccc1)NC(=O)[C@H](Cc1cccnc1)NC(=O)[C@@H]1CCC2=C(c3ccccc3)C[C@H](NC(=O)Cc3ccccc3)C(=O)N21`: the inhibition result in data set [4] and in data set [5] was “Active” each time.

As for `O=C(O)C[C@H](Cc1ccccc1)NC(=O)[C@H](Cc1cccnc1)NC(=O)[C@@H]1C[C@H](O)CN1C(=O)N(Cc1ccccc1)NC(=O)Cc1ccccc1`, the inhibition result in data set [4] and in data set [5] was “inactive” in each case.

On to `O=C(O)C[C@H](Cc1ccccc1)NC(=O)[C@H](Cc1cccnc1)NC(=O)[C@@H]1C[C@@H](F)CN1C(=O)N(Cc1ccccc1)NC(=O)Cc1ccccc1`, for which the inhibition entry in data set [4] and in data set [5] was “inactive” in each case.

As for `C#CCN(NC(=O)Cc1ccccc1)C(=O)N1C[C@H](O)C[C@H]1C(=O)N[C@@H](Cc1cccnc1)C(=O)N[C@H](CC(=O)O)Cc1ccccc1`, the inhibition entry in data set [4] and in data set [5] was “Active” each time.

As to `O=C(O)C[C@H](Cc1ccccc1)NC(=O)[C@H](Cc1cccnc1)NC(=O)[C@@H]1C[C@@H](F)CN1C(=O)NNC(=O)Cc1ccccc1` (PhAc-[azaGly][Pro(trans-4-F)][3Pal][β3hF]-OH), the inhibition result in data set [4] and in data set [5] was “inactive” in each case.

With `O=C(O)C[C@H](Cc1ccccc1)NC(=O)[C@H](Cc1cccnc1)NC(=O)[C@@H]1CCCN1C(=O)N(Cc1cn(-c2ccc([N+](=O)[O-])cc2)nn1)NC(=O)Cc1ccccc1`, the inhibition entry in data set [4] and in data set [5] was “inactive” throughout. In data set [6], the solubility result is listed as “Insoluble”.

Regarding `O=C(O)C[C@H](Cc1ccccc1)NC(=O)[C@H](Cc1cccnc1)NC(=O)[C@@H]1CC[C@@H]2CC[C@H](NC(=O)Cc3ccccc3)C(=O)N21`, in the data set on Mus musculus [8], the Time was at most 42 h.

In the case of `O=C(O)C[C@H](Cc1ccccc1)NC(=O)[C@H](Cc1cccnc1)NC(=O)[C@@H]1CCCN1C(=O)N(CC#CCN1CCCCC1)NC(=O)Cc1ccccc1`, the inhibition result in data set [4] and in data set [5] was “inactive” throughout.

Consider `O=C(O)C[C@H](Cc1ccccc1)NC(=O)[C@H](Cc1cccnc1)NC(=O)[C@@H]1C[C@H](O)CN1C(=O)NNC(=O)Cc1ccccc1`, for which the inhibition entry in data set [4] and in data set [5] was “inactive” in each case.

As to `N[C@@H]1C[C@@H](C(=O)N[C@@H](Cc2cccnc2)C(=O)N[C@H](CC(=O)O)Cc2ccccc2)N(C(=O)NNC(=O)Cc2ccccc2)C1` (PhAc-[azaGly][Pro(4R-NH2)][3Pal][β3hF]-OH), the inhibition entry in data set [4] and in data set [5] was “Active” each time.

The record behind these values is ChEMBL document CHEMBL4350956, “Paired Utility of Aza-Amino Acyl Proline and Indolizidinone Amino Acid Residues for Peptide Mimicry: Conception of Prostaglandin F2α Receptor Allosteric Modulators That Delay Preterm Birth” (J Med Chem, 2019).
